As usually defined, the GI50 is the concentration at which growth is held to half of that of the control. High values mean less potent growth inhibition, low ones more potent growth inhibition. Usually IC50 stands for the concentration needed to halve the response being measured. Read a low IC50 as inhibition by little substance. Broadly, the pIC50 is −log10 of the IC50, conventionally taken in molar units. Low readings indicate a large IC50, high ones a small IC50. What is called LD50 is the dose at which mortality reaches 50%.

36 compounds from ChEMBL document CHEMBL2034910, “Synthesis, biological evaluation and 3D-QSAR studies of novel 4,5-dihydro-1H-pyrazole niacinamide derivatives as BRAF inhibitors” (Bioorg Med Chem, 2012) can be followed below.

Data set [1] in a line: Antiproliferative activity against human WM266.4 cells after 24 hrs by MTT assay. It is filed as functional. The settings on record: WM 266-4, 24 h. An outline of the steps:
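WM266.5 (so in the source) melanoma cells in DMEM/10% FBS, 37 °C, 5% CO2; seeded 1000 cells/well and left 24 h to reattach. DMSO stocks (20 mM) serially diluted in medium to final 100 µM–0.005 µM. Exposure 24 h at 37 °C. Viability by MTT reduction, absorbance at 590 nm; GI50 calculated.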

The nature of data set [2]: Inhibition of mouse full length GST-tagged BRAF V600E mutant-mediated Mek1 phosphorylation preincubated for 1 hr prior to substrate addition measured after 25 mins by PAGE analysis.
Data set [3] can be described thus: Acute oral toxicity in po dosed rat after 14 days. It is filed as organism-based. The following applies: in vivo. In short, it runs like this: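 Single 5000 mg/kg dose given by oral gavage to ten healthy rats. Mortality, gross toxicity signs and behavioural changes were checked at least once daily for 14 days. Body weights were taken before dosing and on days 7 and 14.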

As for `COc1ccc(C2=NN(C(=O)c3cncc(Br)c3)C(c3ccc(OC)cc3)C2)cc1` (stereo not drawn), the GI50 in data set [1] turned out to be 7.56 µM. Further, in data set [2], the IC50 turned out to be 4.58 µM and the negative-log IC50 (pIC50) was 5.339.

For `COc1ccc(C2=NN(C(=O)c3ccc(Cl)nc3)C(c3ccc(OC)cc3)C2)cc1` (stereo not drawn), it took 6.45 µM to inhibit growth in data set [1] by half (GI50). In data set [2], the IC50 stood at 7.56 µM and the pIC50 came to 5.121.

Compound `COc1ccc(C2=NN(C(=O)c3ccc(C)nc3Cl)C(c3ccc(OC)cc3)C2)cc1` (stereo not drawn) registered a GI50 in data set [1] of 5.74 µM. In data set [2], this compound yielded an IC50 of 5.14 µM and a pIC50 of 5.289.

In data set [1], `COc1ccc(C2=NN(C(=O)c3cccnc3Cl)C(c3ccc(OC)cc3)C2)cc1` (stereo not drawn) registered a 50% growth inhibitory concentration (GI50) of 4.35 µM. In data set [2], half-maximal inhibition (IC50) required 6.14 µM and the pIC50 was determined as 5.212.

Take `COc1ccc(C2=NN(C(=O)c3ccc(C)nc3)C(c3ccc(OC)cc3)C2)cc1` (stereo not drawn): the GI50 in data set [1] was determined as 4.93 µM. Moreover, in data set [2], the IC50 came out at 3.42 µM and the pIC50 was found to be 5.466.

Consider `COc1ccc(C2=NN(C(=O)c3cncc(Br)c3)C(c3ccc(Cl)cc3)C2)cc1` (stereo not drawn), for which the 50% growth inhibitory concentration (GI50) in data set [1] is 1.29 µM. For the same compound, in data set [2], the IC50 was found to be 0.38 µM and the negative logarithm of the IC50 (pIC50) worked out at 6.42.

In data set [1], `COc1ccc(C2=NN(C(=O)c3ccc(Cl)nc3)C(c3ccc(Cl)cc3)C2)cc1` (stereo not drawn) gave a GI50 of 1.45 µM. In data set [2], this compound gave an IC50 of 0.51 µM and a pIC50 of 6.292.

Regarding `COc1ccc(C2=NN(C(=O)c3ccc(C)nc3Cl)C(c3ccc(Cl)cc3)C2)cc1` (stereo not drawn), in data set [1], halving of growth (GI50) required 1.44 µM. In data set [2], the IC50 turned out to be 0.58 µM and the pIC50 was found to be 6.237.

In data set [1], `COc1ccc(C2=NN(C(=O)c3cccnc3Cl)C(c3ccc(Cl)cc3)C2)cc1` (stereo not drawn) came in with a concentration for 50% growth inhibition (GI50) of 0.78 µM. In data set [2], this compound came in with a half-inhibitory concentration (IC50) of 0.47 µM and a pIC50 of 6.328.

For the compound `COc1ccc(C2=NN(C(=O)c3ccc(C)nc3)C(c3ccc(Cl)cc3)C2)cc1` (stereo not drawn), the GI50 in data set [1] turned out to be 0.89 µM. Moreover, in data set [2], the midpoint of inhibition, the IC50, lay at 0.2 µM and the negative-log IC50 (pIC50) is 6.796. The compound further came in with an LD50 at 336 h in data set [3] of more than 5000 mg/kg.

The compound `COc1ccc(C2=NN(C(=O)c3cncc(Br)c3)C(c3ccc(Br)cc3)C2)cc1` (stereo not drawn) displayed a GI50 in data set [1] of 5.63 µM. In data set [2], this compound registered a half-maximal inhibitory concentration (IC50) of 3.51 µM and a negative logarithm of the IC50 (pIC50) of 5.455.

In data set [1], `COc1ccc(C2=NN(C(=O)c3ccc(Cl)nc3)C(c3ccc(Br)cc3)C2)cc1` (stereo not drawn) registered a 50% growth inhibitory concentration (GI50) of 7.13 µM. In data set [2], this compound displayed a 50% inhibitory concentration (IC50) of 6.89 µM and a negative-log IC50 (pIC50) of 5.162.

For the compound `COc1ccc(C2=NN(C(=O)c3ccc(C)nc3Cl)C(c3ccc(Br)cc3)C2)cc1` (stereo not drawn), the GI50 in data set [1] is 8.47 µM. In data set [2], this compound yielded an IC50 of 6.76 µM and a pIC50 of 5.17.

As to `COc1ccc(C2=NN(C(=O)c3cccnc3Cl)C(c3ccc(Br)cc3)C2)cc1` (stereo not drawn), in data set [1], halving of growth (GI50) required 3.05 µM. In data set [2], this compound displayed an IC50 of 5.57 µM and a pIC50 of 5.254.

In data set [1], `COc1ccc(C2=NN(C(=O)c3ccc(C)nc3)C(c3ccc(Br)cc3)C2)cc1` (stereo not drawn) had a GI50 of 4.28 µM. In data set [2], this compound showed an IC50 of 4.23 µM and a negative logarithm of the IC50 (pIC50) of 5.373.

Compound `COc1ccc(C2=NN(C(=O)c3cncc(Br)c3)C(c3ccc(OCc4ccccc4)cc3)C2)cc1` (stereo not drawn) came in with a concentration for 50% growth inhibition (GI50) in data set [1] of 6.24 µM. In data set [2], this compound returned a half-maximal inhibitory concentration (IC50) of 4.27 µM and a pIC50 of 5.272.

`COc1ccc(C2=NN(C(=O)c3ccc(Cl)nc3)C(c3ccc(OCc4ccccc4)cc3)C2)cc1` (stereo not drawn): in data set [1], the GI50 came out at 10.6 µM. Also, in data set [2], the IC50 came to 6.78 µM and the negative logarithm of the IC50 (pIC50) amounted to 5.369.

Consider `COc1ccc(C2=NN(C(=O)c3ccc(C)nc3Cl)C(c3ccc(OCc4ccccc4)cc3)C2)cc1` (stereo not drawn), for which the GI50 in data set [1] was determined as 10.5 µM. Moreover, in data set [2], the half-maximal inhibitory concentration (IC50) was 3.01 µM and the negative logarithm of the IC50 (pIC50) amounted to 5.521.

For `COc1ccc(C2=NN(C(=O)c3cccnc3Cl)C(c3ccc(OCc4ccccc4)cc3)C2)cc1` (stereo not drawn), the GI50 in data set [1] came to 9.15 µM. In data set [2], this compound yielded a 50% inhibitory concentration (IC50) of 6.49 µM and a pIC50 of 5.188.

For `COc1ccc(C2=NN(C(=O)c3ccc(C)nc3)C(c3ccc(OCc4ccccc4)cc3)C2)cc1` (stereo not drawn), in data set [1], it took 7.95 µM to inhibit growth by half (GI50). In data set [2], this compound showed a 50% inhibitory concentration (IC50) of 1.63 µM and a pIC50 of 5.788.

Regarding `O=C(c1cncc(Br)c1)N1N=C(c2ccc(Cl)cc2)CC1c1ccc(OCc2ccccc2)cc1` (stereo not drawn), growth in data set [1] was halved (GI50) at 8.13 µM. For the same compound, in data set [2], the midpoint of inhibition, the IC50, lay at 7.61 µM and the negative-log IC50 (pIC50) came to 5.119.

In data set [1], `O=C(c1ccc(Cl)nc1)N1N=C(c2ccc(Cl)cc2)CC1c1ccc(OCc2ccccc2)cc1` (stereo not drawn) showed a GI50 of 13.2 µM. In data set [2], this compound displayed a 50% inhibitory concentration (IC50) of 16.4 µM and a negative logarithm of the IC50 (pIC50) of 4.784.

Consider `Cc1ccc(C(=O)N2N=C(c3ccc(Cl)cc3)CC2c2ccc(OCc3ccccc3)cc2)c(Cl)n1` (stereo not drawn), for which the GI50 in data set [1] came to 11.4 µM. Further, in data set [2], the IC50 turned out to be 12.9 µM and the pIC50 was found to be 4.89.

Regarding `O=C(c1cccnc1Cl)N1N=C(c2ccc(Cl)cc2)CC1c1ccc(OCc2ccccc2)cc1` (stereo not drawn), the GI50 in data set [1] is 7.71 µM. In data set [2], this compound displayed a 50% inhibitory concentration (IC50) of 4.42 µM and a negative logarithm of the IC50 (pIC50) of 5.355.

In the case of `Cc1ccc(C(=O)N2N=C(c3ccc(Cl)cc3)CC2c2ccc(OCc3ccccc3)cc2)cn1` (stereo not drawn), the GI50 in data set [1] came out at 9.2 µM. In data set [2], the concentration for half-maximal inhibition (IC50) amounted to 7.02 µM and the pIC50 was determined as 5.154.

In turn, `O=C(c1cncc(Br)c1)N1N=C(c2ccc(Cl)cc2)CC1c1ccc(Cl)cc1` (stereo not drawn) displayed a GI50 in data set [1] of 6.09 µM. In data set [2], inhibition was half-maximal at 4.77 µM (IC50) and the pIC50 amounted to 5.321.

For `O=C(c1ccc(Cl)nc1)N1N=C(c2ccc(Cl)cc2)CC1c1ccc(Cl)cc1` (stereo not drawn), the concentration for 50% growth inhibition (GI50) in data set [1] stood at 9.89 µM. Besides, in data set [2], the concentration for half-maximal inhibition (IC50) was found to be 7.16 µM and the negative logarithm of the IC50 (pIC50) was 5.145.

Consider `Cc1ccc(C(=O)N2N=C(c3ccc(Cl)cc3)CC2c2ccc(Cl)cc2)c(Cl)n1` (stereo not drawn), for which the 50% growth inhibitory concentration (GI50) in data set [1] was found to be 8.87 µM. In data set [2], this compound gave a concentration for half-maximal inhibition (IC50) of 7.77 µM and a negative-log IC50 (pIC50) of 5.11.

The compound `O=C(c1cccnc1Cl)N1N=C(c2ccc(Cl)cc2)CC1c1ccc(Cl)cc1` (stereo not drawn) displayed a GI50 in data set [1] of 3.58 µM. In data set [2], the concentration for half-maximal inhibition (IC50) stood at 2.12 µM and the pIC50 is recorded as 5.672.

As to `Cc1ccc(C(=O)N2N=C(c3ccc(Cl)cc3)CC2c2ccc(Cl)cc2)cn1` (stereo not drawn), the GI50 in data set [1] came to 3.79 µM. In data set [2], 3.58 µM corresponded to half-maximal inhibition (IC50) and the negative logarithm of the IC50 (pIC50) came out at 5.446.

In turn, `O=C(c1cncc(Br)c1)N1N=C(c2ccc(Cl)cc2)CC1c1ccc(Br)cc1` (stereo not drawn) returned a GI50 in data set [1] of 8.01 µM. Moreover, in data set [2], the midpoint of inhibition, the IC50, lay at 7.82 µM and the pIC50 turned out to be 5.107.

`O=C(c1ccc(Cl)nc1)N1N=C(c2ccc(Cl)cc2)CC1c1ccc(Br)cc1` (stereo not drawn): in data set [1], the GI50 was determined as 9.87 µM. In data set [2], this compound returned an IC50 of 7.34 µM and a negative logarithm of the IC50 (pIC50) of 5.134.

In data set [1], `Cc1ccc(C(=O)N2N=C(c3ccc(Cl)cc3)CC2c2ccc(Br)cc2)c(Cl)n1` (stereo not drawn) came in with a GI50 of 10.8 µM. In data set [2], this compound showed a half-inhibitory concentration (IC50) of 7.35 µM and a negative-log IC50 (pIC50) of 5.134.

Compound `O=C(c1cccnc1Cl)N1N=C(c2ccc(Cl)cc2)CC1c1ccc(Br)cc1` (stereo not drawn) registered a 50% growth inhibitory concentration (GI50) in data set [1] of 7.45 µM. For the same compound, in data set [2], the 50% inhibitory concentration (IC50) is 8.67 µM and the negative-log IC50 (pIC50) was found to be 5.062.

In data set [1], `Cc1ccc(C(=O)N2N=C(c3ccc(Cl)cc3)CC2c2ccc(Br)cc2)cn1` (stereo not drawn) registered a GI50 of 7.65 µM. For the same compound, in data set [2], half-maximal inhibition (IC50) required 7.05 µM and the pIC50 is 5.152.

`CNC(=O)c1cc(Oc2ccc(NC(=O)Nc3ccc(Cl)c(C(F)(F)F)c3)cc2)ccn1` [SORAFENIB] yielded a concentration for 50% growth inhibition (GI50) in data set [1] of 8.12 µM. Also, the half-maximal inhibitory concentration (IC50) in data set [2] was 0.06 µM.
